Calb FLC – C. albicans growth inhibition with fluconazole, primary screen, CaCi-2 strain, Alamar Blue fluorescence; 300,000 compounds, 0.57% hits; C. albicans CaCi-2 (fluconazole-resistant clinical isolate) + fluconazole, 48 h; growth inhibition, % (no concentration beside the values); AID 1979, 2009;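 active means growth inhibition above about 58% in most replicates, limit read from the data, passing the limit was not always enough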;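 further: all wells also contain fluconazole at 8 µg/ml as a sub-toxic cotreatment; 0% = median of DMSO wells and 100% = median of geldanamycin control wells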
T cruzi inh – inhibitors of intracellular T. cruzi growth, primary screen, luminescence, NIH3T3 host cells; 300,000 compounds, 1.4% hits; T. cruzi beta-gal in NIH3T3, 90 h; inhibition, % (test concentration not listed);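 active means mean inhibition across valid replicates above about 55%, limit read from the data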;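 further: signal also drops with host cell toxicity which is not excluded here; 0% = plate median of DMSO wells and 100% = zero luminescence signal; higher percent means less beta-gal luminescence so fewer parasites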
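System – NIH/3T3 host cells with β-galactosidase reporter T. cruzi · Doses – single 50 nL compound addition per well in DMSO · Reagent – 5000 T. cruzi trypomastigotes/well · Medium – Low-serum DMEM with 2% FBS · Timing – ≥90 h infection period, 3 h prior cell attachment · Evaluation – parasite load inhibition, % · Technique – GalScreen luminescence, 60 min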
SKKanGAS inh – S. pyogenes SKKanGAS growth inhibitors in kanamycin, primary screen, streptokinase expression inhibitor project, SKKanGAS strain, BacTiter-Glo luminescence. inhibition, % at 7.5 µM. 6 h. 300,000 compounds, 1.3% hits;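 active means mean replicate score, as percent of positive control median, at least 50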;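 further: strain carries kanamycin resistance gene driven by streptokinase promoter and grows in 40 µg/ml kanamycin; loss of luminescence reflects streptokinase promoter inhibition or plain growth inhibition; 0% = median of DMSO wells and 100% = positive control at its reference dose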
CSC inhib – cancer stem cell viability inhibitors, primary screen, luminescence; cancer stem cell-like cells viability; inhibition, % at 7.5 µM; 300,000 compounds, 1.1% hits; in the data active means inhibition above about 75%; tested in HMLE shEcad cells
Mdm2-MdmX inh – inhibitors of human Mdm2-MdmX association, primary screen, cell-based, luminescence, split luciferase, SaOS-2, uHTS; Protein Mdm4 (Homo sapiens) + E3 ubiquitin-protein ligase Mdm2 (Homo sapiens), …; SaOS-2 split-luciferase Mdm2/MdmX complementation; inhibition, % at 8 µM; 330,000 compounds, 3% hits;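 active means inhibition of at least 50% at 8 µM in the primary screen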
Target sequence (O15151 whole entry, looked up): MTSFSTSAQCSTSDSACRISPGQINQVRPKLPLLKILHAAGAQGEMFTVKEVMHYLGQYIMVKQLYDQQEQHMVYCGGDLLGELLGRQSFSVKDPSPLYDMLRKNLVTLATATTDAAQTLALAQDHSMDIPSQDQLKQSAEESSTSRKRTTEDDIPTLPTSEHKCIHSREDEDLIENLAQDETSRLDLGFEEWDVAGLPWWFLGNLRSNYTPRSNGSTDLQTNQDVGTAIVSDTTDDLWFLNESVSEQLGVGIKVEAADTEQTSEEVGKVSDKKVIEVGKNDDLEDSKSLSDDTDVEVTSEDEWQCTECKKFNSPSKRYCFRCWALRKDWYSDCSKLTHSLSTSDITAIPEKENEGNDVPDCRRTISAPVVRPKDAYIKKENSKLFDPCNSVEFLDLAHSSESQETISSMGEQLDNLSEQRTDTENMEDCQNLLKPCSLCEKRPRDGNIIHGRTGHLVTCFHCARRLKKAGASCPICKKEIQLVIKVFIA
Target sequence (Q00987 whole entry, looked up): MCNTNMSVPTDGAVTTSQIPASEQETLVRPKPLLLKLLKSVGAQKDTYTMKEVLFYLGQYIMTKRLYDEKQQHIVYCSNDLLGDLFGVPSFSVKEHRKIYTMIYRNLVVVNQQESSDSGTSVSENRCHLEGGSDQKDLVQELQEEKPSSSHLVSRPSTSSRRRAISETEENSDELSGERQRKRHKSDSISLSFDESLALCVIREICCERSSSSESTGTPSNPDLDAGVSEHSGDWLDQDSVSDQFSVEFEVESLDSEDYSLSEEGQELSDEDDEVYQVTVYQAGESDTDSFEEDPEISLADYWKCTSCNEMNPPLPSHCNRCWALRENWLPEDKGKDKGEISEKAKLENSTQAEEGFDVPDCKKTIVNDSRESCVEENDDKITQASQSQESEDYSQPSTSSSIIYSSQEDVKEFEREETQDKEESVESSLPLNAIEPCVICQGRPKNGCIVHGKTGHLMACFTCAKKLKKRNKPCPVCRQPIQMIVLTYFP
Beta apoptosis – inhibitors of cytokine-induced beta cell apoptosis, primary screen, luminescence | INS-1E cytokine-induced death, ATP luminescence, 48 h; percent of positive-control rescue, neutral wells zero | protection from apoptosis, % (test concentration not listed) | 300,000 compounds, 0.8% hits | AID 435005, 2010;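 active means Every replicate reaches about 75%, or at least half do and their mean reaches it too, limit read from the data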;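 further: 0% = cytokine-treated negative control wells and 100% = positive control rescue; higher means more ATP so stronger rescue from cytokine killing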
* = called active by the depositor. Shown are actives, neighbours in structure and some others; about 5.7% of the full set was active somewhere.

For c1ccc(-c2oc3ncnc(NCCCn4ccnc4)c3c2-c2ccccc2)cc1 the results were Calb FLC 14.2, T cruzi inh 49.3, SKKanGAS inh inconclusive, CSC inhib 1.2 and Mdm2-MdmX inh 30.8.
CCOC(=O)c1c(C)[nH]c(C(=O)OCC(=O)NC(C)(C)C)c1C was read as Calb FLC -5.7, T cruzi inh 1.4, SKKanGAS inh 2.5, CSC inhib -11.0, Mdm2-MdmX inh 21.2 and Beta apoptosis 85.5*.
`CN(Cc1ccccc1Cl)C(=O)CCNC(=O)c1ccco1` gave Mdm2-MdmX inh -29.6.
For CCOc1cc(/C=N/NC(=O)c2cc(-c3cccc(OC)c3)nc3ccccc23)ccc1O the results were Calb FLC 19.4, T cruzi inh 25.9, SKKanGAS inh 8.0, CSC inhib 5.6, Mdm2-MdmX inh -7.8 and Beta apoptosis 98.7*.
Cc1c(N=NC2=C(O)CC(C)(C)CC2=O)c(=O)n(-c2ccccc2)n1C was read as Calb FLC 96.2*, T cruzi inh -5.5, SKKanGAS inh 3.3, CSC inhib -3.2, Mdm2-MdmX inh -11.1 and Beta apoptosis 0.5.
Cn1c(SCC(=O)N/N=C/c2ccc([N+](=O)[O-])s2)nnc1-c1ccc(Cl)cc1 was read as Calb FLC 0.8, T cruzi inh 50.8, SKKanGAS inh -0.4, CSC inhib 59.1, Mdm2-MdmX inh 3.8 and Beta apoptosis 88.8*.
`COc1cnc(-c2ccccn2)nc1Sc1ccc(F)cc1` gave Calb FLC inconclusive, T cruzi inh -48.7, SKKanGAS inh 56.5*, CSC inhib 1.1, Mdm2-MdmX inh 34.1 and Beta apoptosis 42.2.
`CCOC(=O)CSc1ccc(C(=O)NCCN2CCOCC2)cc1[N+](=O)[O-]` gave Calb FLC -1.0, T cruzi inh -9.3, SKKanGAS inh -0.9, CSC inhib -3.1, Mdm2-MdmX inh -15.7 and Beta apoptosis -3.2.
COc1cc(OC)cc(C(=O)N2CCN(Cc3ccccc3C(F)(F)F)CC2)c1 was read as Calb FLC 2.7, T cruzi inh 12.3, SKKanGAS inh -3.3, CSC inhib 6.7, Mdm2-MdmX inh -7.2 and Beta apoptosis -7.9.
`CCN1C(=O)[C@H]2[C@@H](c3ccc(-c4cccc(Cl)c4)c(OC)c3)N3CCC[C@@]3(C(=O)OC)[C@H]2C1=O` gave Mdm2-MdmX inh -11.9 and Beta apoptosis 1.0.
`O=C1CCC(C(=O)Nc2ccc([N+](=O)[O-])cc2)N1` (stereo unspecified) gave CSC inhib -9.6, Mdm2-MdmX inh 1.4 and Beta apoptosis -1.9.
`Fc1ccc(OCCCn2ccnc2)cc1` gave Calb FLC 2.7, T cruzi inh -19.2, SKKanGAS inh 3.9, CSC inhib -8.4, Mdm2-MdmX inh -4.8 and Beta apoptosis -3.3.
Screening CC1CCCCC1NC(=O)CSc1nnc(CC(=O)Nc2ccccc2F)n1C (stereo unspecified) returned Calb FLC -7.5, T cruzi inh 3.1, SKKanGAS inh 5.1, CSC inhib -4.8, Mdm2-MdmX inh -20.5 and Beta apoptosis -1.0.
`O=C1CC(c2ccccc2)CC(O)=C1C=NCc1ccccc1Cl` (stereo unspecified) gave Calb FLC 4.4, T cruzi inh -2.4, SKKanGAS inh -11.0, CSC inhib 84.4*, Mdm2-MdmX inh 34.9 and Beta apoptosis 13.0.
`CC(C)OC(=O)c1cn(-c2ccccc2)nc1-c1ccco1` gave Calb FLC -2.0, T cruzi inh 55.9*, SKKanGAS inh 11.5, CSC inhib 15.0, Mdm2-MdmX inh -0.7 and Beta apoptosis 0.1.
Screening CCOc1c(Cl)cc(/C=C/C(=O)N(CC)CC(=O)Nc2ccc(NC(C)=O)cc2)cc1OC returned Calb FLC -4.1, T cruzi inh 17.9, SKKanGAS inh 39.5, Mdm2-MdmX inh 33.1 and Beta apoptosis 10.0.
`Cc1ccc(-c2c[n+](CC(=O)c3ccc(Br)cc3)c3n2CCCCC3)cc1` gave Calb FLC 23.6, T cruzi inh 73.6*, SKKanGAS inh -6.2, CSC inhib -8.4, Mdm2-MdmX inh 29.6 and Beta apoptosis 57.2.

Bioassay records: PubChem, several laboratories
